Measurements: PMC8811919 (ACS Omega, 2022)
Where two headings read alike, the source gives them in different places.

Key:
[1] = test system: MCF-7 (human breast adenocarcinoma); experiment: Cell viability in treated cell lines; assay type: cell-based; settings: MCF7, 72 h
In short: (§1)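 Cells were kept in RPMI 1640 with 10% FCS and penicillin/streptomycin at 37 °C, 5% CO2. They were seeded at 6000 cells/well, held 24 h, then given test compound at 0, 15.62, 31.25, 62.5, 125, 250, 500 and 1000 […] for 72 h. MTT (5 mg/mL) was added for 4 h, formazan dissolved in DMSO, and A570 read. Treatment was done in triplicate. EC50 came from sigmoidal variable-slope nonlinear regression of % growth inhibition.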

[2] = test system: MCF-7 cells; experiment: Late apoptosis study; assay type: cell-based, human; settings: treated at EC50 of 72 h, 36 h incubation
In short: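 MCF-7 cells were seeded at 2 × 10^4 on chamber slides and held 24 h at 37 °C, then exposed to test compound for 36 h; untreated cells served as control. Cells were fixed in 4% paraformaldehyde/PBS (pH 7.4) for 25 min at 4 °C and permeabilised with 0.2% Triton X-100 for 5 min. DNA ends were labelled with rTdT/nucleotide mix at 37 °C in the dark. Diluted SSC was added, and nuclei were counterstained with PI (1 μg/mL, 15 min, RT). FITC signal was imaged by high-content microscopy.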

[3] = target: T1, urease (Canavalia ensiformis, UniProt P07374); experiment: Urease inhibitory assay; assay type: biochemical
In short: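 Urease in pH 8.2 buffer (0.01 M K2HPO4·3H2O, 1 mM EDTA, 0.01 M LiCl) with 100 mM urea, incubated 15 min at 30 °C with test compound added from a 1 mM solution. Ammonia detected by indophenol: alkali (0.5% NaOH, 0.1% active chloride NaOCl) plus phenol reagent (1% phenol, 0.005% nitroprusside). A630 read after 50 min as change per min; triplicate; acetohydroxamic acid standard; % inhibition.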

[4] = test system: HeLa (cervical cancer); experiment: Cell viability in treated cell lines; assay type: cell-based; settings: Homo sapiens, 72 h, read-out: EC50 HeLa
In short: as §1

[5] = target: T1, urease; experiment: Kinetic study of urease inhibition; assay type: biochemical
[6] = test system: MCF-7 cells; experiment: Early apoptosis study; assay type: cell-based, human; settings: treated at EC50 of 72 h for 6 and 9 h
In short: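 MCF-7 cells were seeded at 10,000 cells/well and held 24 h at 37 °C. The medium was replaced with test compound, alongside a positive control and an untreated control, for 6 and 9 h. Cells were stained with Annexin V-FITC (green) and PI (red) in binding buffer for 10 min at 37 °C. They were imaged by widefield high-content imaging to score early versus late apoptosis and necrosis.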

T1 sequence (P07374 whole entry, looked up): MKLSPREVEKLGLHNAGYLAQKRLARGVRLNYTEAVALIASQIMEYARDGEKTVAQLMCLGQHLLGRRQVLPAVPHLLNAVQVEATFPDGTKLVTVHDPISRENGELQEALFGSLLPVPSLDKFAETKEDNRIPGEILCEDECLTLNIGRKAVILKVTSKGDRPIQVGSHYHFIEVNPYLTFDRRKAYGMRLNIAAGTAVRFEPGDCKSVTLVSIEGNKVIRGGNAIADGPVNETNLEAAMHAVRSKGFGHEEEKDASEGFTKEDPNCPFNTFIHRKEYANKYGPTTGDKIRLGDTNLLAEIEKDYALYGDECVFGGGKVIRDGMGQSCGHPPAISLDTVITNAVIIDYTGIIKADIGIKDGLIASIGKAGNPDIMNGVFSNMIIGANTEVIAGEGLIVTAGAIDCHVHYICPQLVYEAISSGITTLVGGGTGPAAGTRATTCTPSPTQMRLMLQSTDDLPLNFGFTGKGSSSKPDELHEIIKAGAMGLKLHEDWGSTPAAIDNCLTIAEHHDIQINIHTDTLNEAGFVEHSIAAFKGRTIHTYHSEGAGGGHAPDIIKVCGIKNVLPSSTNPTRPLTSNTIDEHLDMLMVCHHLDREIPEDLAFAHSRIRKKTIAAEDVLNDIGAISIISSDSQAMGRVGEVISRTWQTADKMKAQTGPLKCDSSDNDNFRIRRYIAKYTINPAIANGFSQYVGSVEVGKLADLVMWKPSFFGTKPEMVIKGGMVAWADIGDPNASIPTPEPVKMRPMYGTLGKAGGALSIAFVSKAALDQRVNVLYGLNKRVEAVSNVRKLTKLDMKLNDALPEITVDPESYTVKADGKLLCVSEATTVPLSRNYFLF

SMILES	IC50 [3]	EC50 ([1]; read-out: EC50 MCF-7)	EC50 [4]	other results
CCCCCOC(=O)Nc1nc(=O)n([C@@H]2O[C@H](C)[C@@H](O)[C@H]2O)cc1F [CP, capecitabine, reference compound]	–	–	–	EC50 ([1]; read-out: EC50 on MCF-7): 980 µM; DNA fragmentation (TUNEL, green stain of nuclei) [2]: green-stained nuclei were observed
Oc1ccccc1C1=NN(c2ccccc2)C(c2ccc(Br)cc2)C1 (stereo not shown) [Compound 2c, 1-Phenyl-3(2-hydroxy-phenyl)-5-(4-bromo-phenyl)-2-pyrazoline]	12.6 ± 0.43 µM	> 500 µM	> 500 µM	–
COc1cc(C2CC(c3ccccc3O)=NN2c2ccccc2)cc(OC)c1OC (stereo not shown) [Compound 2d, 1-Phenyl-3(2-hydroxy-phenyl)-5-(3,4,5-trimethoxyphenyl)-2-pyrazoline]	13.3 ± 0.25 µM	> 500 µM	> 500 µM	–
COc1ccc(C2CC(c3ccccc3O)=NN2c2ccccc2)cc1 (stereo not shown) [Compound 2e, 1-Phenyl-3(2-hydroxy-phenyl)-5-(4-methoxyphenyl)-2-pyrazoline]	15.4 ± 0.38 µM	> 500 µM	> 500 µM	–
COc1ccc(C2CC(c3ccccc3O)=NN2c2ccccc2)cc1OC (stereo not shown) [Compound 2g, 1-Phenyl-3(2-hydroxy-phenyl)-5-(3,4-dimethoxyphenyl)-2-pyrazoline]	9.13 ± 0.25 µM	> 500 µM	> 500 µM	Ki [5]: 19.1 µM; mode of inhibition ([5]; urease): competitive inhibition; Vmax ([5]; urease, at a 20 μM inhibitor concentration): 5.76 µM/min
O=C(O)c1ccc(C2CC(c3ccccc3O)=NN2c2ccccc2)cc1 (stereo not shown) [Compound 2h, 1-Phenyl-3(2-hydroxy-phenyl)-5-(4-carboxyphenyl)-2-pyrazoline]	11.3 ± 0.51 µM	> 500 µM	> 500 µM	–
CC(=O)Nc1ccc(C2CC(c3ccccc3O)=NN2c2ccccc2)cc1 (stereo not shown) [Compound 2j, 1-Phenyl-3(2-hydroxy-phenyl)-5-(4-acetamidophenyl)-2-pyrazoline]	13.7 ± 0.47 µM	> 500 µM	> 500 µM	–
Oc1ccccc1C1=NN(c2ccccc2)C(c2ccccc2)C1 (stereo not shown) [Compound 2l, 1-Phenyl-3(2-hydroxy-phenyl)-5-phenyl-2-pyrazoline]	–	120 ± 0.1 µM	510 µM	urease IC50 ± SEM ([3]; pH 8.2, 30 °C, 100 mM urea): NA* ^a; mode of MCF-7 cell death (Annexin V-FITC/PI staining) [6]: induce early apoptosis; DNA fragmentation (TUNEL, green stain of nuclei) [2]: morphologically detectable (green)
Cc1ccc(C2CC(c3ccccc3O)=NN2c2ccccc2)c(C)c1 (stereo not shown) [Compound 2p, 1-Phenyl-3(2-hydroxy-phenyl)-5(2,4-dimethyl-phenyl)-2-pyrazoline]	12.2 ± 0.38 µM	> 500 µM	> 500 µM	–
